{"source": "ChEMBL document CHEMBL1157607", "about": "“Piracetam defines a new binding site for allosteric modulators of alpha-amino-3-hydroxy-5-methyl-4-isoxazole-propionic acid (AMPA) receptors” (J Med Chem, 2010)", "key": {"[1]": {"assay": "Binding affinity to subsite A in S1S2 domain of GluA2 receptor expressed in Escherichia coli by crystallography", "in_short": "(§1)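 GluA2 S1S2 domain (flip form via N754S, GluA2i) expressed in E. coli Origami B (DE3) cells, IPTG 0.5 mM final at 20°C for 20 h. Purified by Ni-NTA, sizing and ion exchange with glutamate in all buffers. Protein at 0.3 mM with 10 mM glutamate, ligand 5 mM final. Co-crystals grown by hanging drop at 4°C against 16–18% PEG 8K, 0.1 M sodium cacodylate, 0.1–0.15 M zinc acetate, pH 6.5.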"}, "[2]": {"assay": "Binding affinity to subsite B/B' and subsite C/C' in S1S2 domain of GluA2 receptor expressed in Escherichia coli by crystallography", "in_short": "as §1"}, "[3]": {"assay": "Binding affinity to subsite C/C' in S1S2 domain of GluA2 receptor expressed in Escherichia coli by crystallography", "in_short": "as §1"}}, "note": "Active and inactive are the calls of the source. The calls are words filed in the database; no cut-off is given here.", "data": [{"smiles": "COc1ccc(C(=O)N2CCCC2=O)cc1", "values": [{"measurement": "Activity", "setting": "[1]", "value": "Active"}, {"measurement": "Activity", "setting": "[2]", "value": "Active"}]}, {"smiles": "NS(=O)(=O)c1cc2c(cc1Cl)NC(C1CC3C=CC1C3)NS2(=O)=O", "note": "(stereo not given)", "values": [{"measurement": "Activity", "setting": "[2]", "value": "Active"}]}, {"smiles": "CC1Nc2ccc(Cl)cc2S(=O)(=O)N1", "note": "(stereo not given)", "values": [{"measurement": "Activity", "setting": "[3]", "value": "Active"}]}, {"smiles": "NS(=O)(=O)c1cc2c(cc1Cl)NCNS2(=O)=O", "values": [{"measurement": "Activity", "setting": "[3]", "value": "Active"}]}, {"smiles": "NS(=O)(=O)c1cc2c(cc1Cl)NC(C(Cl)Cl)NS2(=O)=O", "note": "(stereo not given)", "values": [{"measurement": "Activity", "setting": "[2]", "value": "Active"}]}, {"smiles": "O=C1c2cc3c(cc2OC2CCCN12)OCCO3", "note": "(stereo not given)", "values": [{"measurement": "Activity", "setting": "[1]", "value": "Active"}, {"measurement": "Activity", "setting": "[2]", "value": "Active"}]}, {"smiles": "C=CCSCC1Nc2cc(Cl)c(S(N)(=O)=O)cc2S(=O)(=O)N1", "note": "(stereo not given)", "values": [{"measurement": "Activity", "setting": "[2]", "value": "Active"}]}, {"smiles": "NS(=O)(=O)c1cc2c(cc1C(F)(F)F)NCNS2(=O)=O", "values": [{"measurement": "Activity", "setting": "[3]", "value": "Active"}]}]}
